Entries after “also recorded” stand apart in the source; their conditions may differ.
Legend:
[1] = tested on: untransfected HEK293 cells; assay: fura-2 assay of [Ca2+]i in untransfected HEK293 cells; assay type: cell-based, human; details: DG2 0.1–10 μM; ADP 20 μM positive control
Outline: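 Trypsinized HEK293 cells plated on rat tail collagen-coated 96-well plates and loaded with fura-2 AM. Read in kinetic mode on a fluorescence plate reader. Test solutions added by automated pipetting at 100 s. Data sampled at 6 s intervals over 300 s. Read-out: percent change in 340/380 ratio after baseline subtraction. Each experiment repeated at least three times.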

[2] = target: T1, CCK2i4svR (Homo sapiens, UniProt P32239); assay type: binding; details: read-out: IC50, displacement of [125I][I-Tyr12,Leu15]gastrin; HEK293-CCK2i4svR cell membranes, 60 min at 22 °C, mean ± SD, n = 3
T1 sequence (P32239 1-516 isoform P32239-2): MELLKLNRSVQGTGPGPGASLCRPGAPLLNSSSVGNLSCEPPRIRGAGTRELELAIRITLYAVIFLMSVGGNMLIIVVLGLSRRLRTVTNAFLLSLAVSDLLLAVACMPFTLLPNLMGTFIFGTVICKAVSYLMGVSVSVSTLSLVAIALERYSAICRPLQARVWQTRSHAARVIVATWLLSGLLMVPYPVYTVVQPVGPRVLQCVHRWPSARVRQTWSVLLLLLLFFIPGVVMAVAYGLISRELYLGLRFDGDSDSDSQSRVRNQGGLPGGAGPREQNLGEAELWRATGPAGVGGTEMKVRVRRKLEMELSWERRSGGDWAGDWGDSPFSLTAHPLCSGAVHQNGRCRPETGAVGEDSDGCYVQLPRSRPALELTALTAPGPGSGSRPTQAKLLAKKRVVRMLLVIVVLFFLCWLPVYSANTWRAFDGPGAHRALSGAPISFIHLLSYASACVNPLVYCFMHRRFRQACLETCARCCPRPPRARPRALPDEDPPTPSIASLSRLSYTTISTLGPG
Outline: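 Parent nonpeptidic antagonist served as reference. Stopped with ice-cold 10 mM HEPES pH 7.4/150 mM NaCl, then rapid GF/B glass-fibre filtration and gamma counting. IC50 by one-site nonlinear regression; mean ± SD, three experiments in triplicate.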

SMILES: Nc1ncnc2c1ncn2[C@@H]1O[C@H](COP(=O)(O)OP(=O)(O)O)[C@@H](O)[C@H]1O [ADP]
- agonist action on [Ca2+]i in untransfected HEK293 cells [1]: did respond; also recorded: does exert an agonist action

SMILES: CC(C)(C)C(=O)CN1C(=O)[C@H](NC(=O)Nc2cccc(C(=O)O)c2)CN(C2CCCCC2)c2ccccc21 [Z-360, 3-[[[[(3R)-5-cyclohexyl-1-(3,3-dimethyl-2-ox-obutyl)-2,3,4,5-tetrahydro-2-oxo-1H-1,5-benzodiazepin-3-yl]-amino]carbonyl]amino]benzoic acid]
- IC50 [2]: 1.57 ± 0.14 nM
